Where two headings read alike, the source gives them in different places.
What was measured:
cancer cell lines = type: cell-based; conditions: for antiproliferative activity: text summary of Tables 1–3; for activity relative to 47: IC50 values of Table 4; for IC50: read-out: activity/potency range across cancer cell lines
[1] = Aqueous solubility, Multiscreen solubility filter plate with LC-MS/MS; type: physicochemical; conditions: for solubility compared with compound 1: Figure 3
B16-F1 = assay: SRB cytotoxicity assay, B16-F1 mouse melanoma cells; type: cell-based; conditions: read-out: IC50 ± SEM, B16-F1, 96 h treatment
DU 145 = assay: SRB cytotoxicity assay, DU 145 prostate cancer cells; type: cell-based, human; conditions: read-out: IC50 ± SEM, DU 145
PPC-1 = assay: SRB cytotoxicity assay, PPC-1 prostate cancer cells; type: cell-based, human; conditions: read-out: IC50 ± SEM, PPC-1
WM-164 = assay: SRB cytotoxicity assay, WM-164 melanoma cells; type: cell-based, human; conditions: read-out: IC50 ± SEM, WM-164, 96 h treatment
A375 = assay: SRB cytotoxicity assay, A375 melanoma cells; type: cell-based, human; conditions: read-out: IC50 ± SEM, A375, 96 h treatment
LNCaP = assay: SRB cytotoxicity assay, LNCaP prostate cancer cells; type: cell-based, human; conditions: read-out: IC50 ± SEM, LNCaP
PC-3 = assay: SRB cytotoxicity assay, PC-3 prostate cancer cells; type: cell-based, human; conditions: read-out: IC50 ± SEM, PC-3
Bovine brain tubulin = assay: In vitro tubulin polymerization assay; type: biochemical; conditions: 5 µM compound, 20 min incubation
Outline: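 Bovine brain tubulin (0.4 mg, >97% pure) combined with test compound in general tubulin buffer (80 mM PIPES, 2.0 mM MgCl₂, 0.5 mM EGTA, 1 mM GTP, pH 6.9) at 37 °C. Polymerization tracked as A340 read every 1 min over 20 min. Inhibition expressed against vehicle.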

[2] = Rat pharmacokinetic study; type: in vivo, Sprague–Dawley rats; conditions: 10 mg/kg

For `COc1cc(C(=O)c2csc(-c3ccc(CN(C)C)cc3)n2)cc(OC)c1OC.Cl` [Compound 42, (2-(4-((Dimethylamino)methyl)phenyl)thiazol-4-yl)(3,4,5-trimeth-oxyphenyl)methanone Hydrochloride], the “antiproliferative activity” value (cancer cell lines) was “abrogated activity”.

For `COc1cc(C(=O)c2csc(Nc3ccccc3)n2)cc(OC)c1OC` [Compound 45a, (2-(Phenylamino)thiazol-4-yl)(3,4,5-trimethoxyphenyl)methanone], the “solubility compared with compound 1” value ([1]; PBS) was “improved solubility”, the “activity relative to 47” value (cancer cell lines) was “over 20 fold” and the IC50 (cancer cell lines) was 0.035 to 0.065 µM.

For “3-(3,4,5-Trimethoxyphenylsulfinyl)biphenyl [Compound 25]”, the IC50 (B16-F1) was over 10 µM, the IC50 (DU 145; SRB assay, 96 h treatment) was over 10 µM and the IC50 (PPC-1; SRB assay, 96 h treatment) was over 10 µM. The IC50 (WM-164) was over 10 µM, the IC50 (A375) was over 10 µM and the IC50 (LNCaP; SRB assay, 96 h treatment) was over 10 µM. The IC50 (PC-3; SRB assay, 96 h treatment) was over 10 µM.

For `COc1cc(C(=O)c2csc(-c3ccc4[nH]ccc4c3)n2)cc(OC)c1OC` [Compound 36, (2-(1H–Indol-5-yl)thiazol-4-yl)(3,4,5-trimethoxyphenyl)methanone], the “inhibition of tubulin polymerization as compared to vehicle” value (Bovine brain tubulin) was 69%.

For `COc1cc(C(=O)c2cccc(-c3ccccc3)c2)cc(OC)c1OC` [Compound 9a, Biphenyl-3-yl(3,4,5-trimethoxyphenyl)methanone], the “antiproliferative activity” value (cancer cell lines) was “hundreds of nanomolar range”.

For “N-(3,4,5-Trimethoxyphenyl)biphenyl-3-sulfinamide [Compound 26]”, the IC50 (B16-F1) was over 10 µM, the IC50 (DU 145; SRB assay, 96 h treatment) was over 10 µM and the IC50 (PPC-1; SRB assay, 96 h treatment) was over 10 µM. For the same compound, the IC50 (WM-164) was over 10 µM, the IC50 (A375) was over 10 µM and the IC50 (LNCaP; SRB assay, 96 h treatment) was over 10 µM. For the same compound, the IC50 (PC-3; SRB assay, 96 h treatment) was over 10 µM.

`CO/N=C(\c1cc(OC)c(OC)c(OC)c1)c1csc(-c2ccccc2)n1` [Compound 13d, (E)-(2-Phenylthiazol-4-yl)(3,4,5-trimethoxyphenyl)methanone O-Methyl Oxime] gave an IC50 (LNCaP; Homo sapiens, LNCaP, 96 h) of over 10 µM and an IC50 (PC-3; Homo sapiens, PC-3, 96 h) of over 10 µM.

With `COc1cc(/C(=N\N)c2csc(-c3ccccc3)n2)cc(OC)c1OC` [Compound 14b, (E)-4-(Hydrazono(3,4,5-trimethoxyphenyl)methyl)-2-phenylthiazole] the IC50 (DU 145; Homo sapiens, DU-145, 96 h) was 1.21 µM.

In the case of “Biphenyl-3-yl(3,4,5-trimethoxyphenyl)sulfane [Compound 23]”, the IC50 (B16-F1) is reported as 2.4 ± 0.9 µM, the IC50 (DU 145; SRB assay, 96 h treatment) is reported as over 10 µM and the IC50 (PPC-1; SRB assay, 96 h treatment) is reported as 2.3 ± 0.1 µM. The IC50 (WM-164) was 2 ± 1.2 µM, the IC50 (A375) was 1.6 ± 0.4 µM and the IC50 (LNCaP; SRB assay, 96 h treatment) was 2.3 ± 0.2 µM. The IC50 (PC-3; SRB assay, 96 h treatment) was over 10 µM.

With `COc1cc(/C(=N/O)c2csc(-c3ccccc3)n2)cc(OC)c1OC` [Compound 13a, (Z)-(2-Phenylthiazol-4-yl)(3,4,5-trimethoxyphenyl)methanoneOxime] the “activity of syn-isomer relative to anti isomer 13b” value (cancer cell lines; 13a vs 13b) was 10 fold.

For “(E)-2-Phenyl-4-(3,4,5-trimethoxystyryl)thiazole [Compound 21]”, the IC50 (B16-F1) was 32.8 ± 13 µM, the IC50 (DU 145; SRB assay, 96 h treatment) was over 10 µM and the “antiproliferative activity” value (cancer cell lines) was “lost activity”. The IC50 (PPC-1; SRB assay, 96 h treatment) was over 10 µM, the IC50 (WM-164) was 30.8 ± 12 µM and the IC50 (A375) was over 100 µM. The IC50 (LNCaP; SRB assay, 96 h treatment) was over 10 µM and the IC50 (PC-3; SRB assay, 96 h treatment) was over 10 µM.

`COc1cc(C(=O)c2csc(-c3ccccc3)n2)cc(OC)c1OC` [Compound 1] showed an IC50 (PPC-1; Homo sapiens, PPC-1, 96 h) of 0.043 ± 0.005 µM and an IC50 (PC-3; Homo sapiens, PC-3, 96 h) of 0.021 ± 0.001 µM.

With `COc1cc(C(=O)C2COC(c3ccccc3)=N2)cc(OC)c1OC` (stereo in doubt) [Compound 5, (2R)-(2-Phenyl-4,5-dihydro-oxazol-4-yl)-(3,4,5-trimethoxy-phenyl)-methanone] the “antiproliferative activity” value (cancer cell lines) was “hundreds of nanomolar range”.

For `COc1cc(C(=O)c2csc(Nc3ccc(F)cc3)n2)cc(OC)c1OC.Cl` [Compound 46c, (2-(p-Fluorophenylamino)thiazol-4-yl)(3,4,5-trimethoxyphenyl)-methanone Hydrochloride Salt], the “increased exposure (AUC) by the oral route as compared to 1” value [2] was “more than 4.3 fold”.

With `COc1cc(C(=O)c2csc(-c3ccc(CN)cc3)n2)cc(OC)c1OC.Cl` [Compound 39, (2-(4-(Aminomethyl)phenyl)thiazol-4-yl)(3,4,5-trimethoxyphenyl)-methanone Hydrochloride] the “increase in solubility compared with compound 1” value ([1]; PBS, HCl salt) was “over 35 fold” and the solubility at […] ([1]; phosphate buffered saline (PBS) buffer, pH 7.4) was at least 35 µg/mL.

For `COc1cc(C(=O)c2csc(Nc3ccc(F)cc3)n2)cc(OC)c1OC` [Compound 45c, (2-(p-Fluorophenylamino)thiazol-4-yl)(3,4,5-trimethoxyphenyl)-methanone], the “solubility compared with compound 1” value ([1]; PBS) was “improved solubility” and the IC50 (cancer cell lines) was 0.035 to 0.065 µM.

With “(Z)-2-Phenyl-4-(3,4,5-trimethoxystyryl)thiazole [Compound 20]” the IC50 (B16-F1) was 11 ± 2.8 µM, the IC50 (DU 145; SRB assay, 96 h treatment) was over 10 µM and the “antiproliferative activity” value (cancer cell lines) was “lost activity”. For the same compound, the IC50 (PPC-1; SRB assay, 96 h treatment) was over 10 µM, the IC50 (WM-164) was 10.6 ± 5.8 µM and the IC50 (A375) was 46.5 ± 23.3 µM. The IC50 (LNCaP; SRB assay, 96 h treatment) was over 10 µM and the IC50 (PC-3; SRB assay, 96 h treatment) was over 10 µM.

In the case of `COc1cc(C(=O)c2cc(-c3ccccc3)n[nH]2)cc(OC)c1OC` [Compound 9f, (3-Phenyl-1H–pyrazol-5-yl)(3,4,5-trimethoxyphenyl)methanone], the “antiproliferative activity” value (cancer cell lines) is reported as “hundreds of nanomolar range”.

In the case of `CO/N=C(/c1cc(OC)c(OC)c(OC)c1)c1csc(-c2ccccc2)n1` [Compound 13c, (Z)-(2-Phenylthiazol-4-yl)(3,4,5-trimethoxyphenyl)methanone O-Methyl Oxime], the IC50 (PPC-1; Homo sapiens, PPC-1, 96 h) is reported as over 10 µM.

Work on “3-(3,4,5-Trimethoxyphenylsulfonyl)biphenyl [Compound 24]” yielded an IC50 (B16-F1) of over 10 µM, an IC50 (DU 145; SRB assay, 96 h treatment) of over 10 µM and an IC50 (PPC-1; SRB assay, 96 h treatment) of over 10 µM. The IC50 (WM-164) was over 10 µM, the IC50 (A375) was over 10 µM and the IC50 (LNCaP; SRB assay, 96 h treatment) was over 10 µM. The IC50 (PC-3; SRB assay, 96 h treatment) was over 10 µM.

With `COc1cc(C(=O)N2CCC(c3ccccc3)CC2)cc(OC)c1OC` [Compound 9i, (4-Phenylpiperidin-1-yl)(3,4,5-trimethoxyphenyl)methanone] the “antiproliferative activity” value (cancer cell lines) was “totally abolished activity”.

With `COc1cc(C(=O)c2coc(-c3ccccc3)n2)cc(OC)c1OC` [Compound 6, (2R)-(2-Phenyl-oxazol-4-yl)-(3,4,5-trimethoxy-phenyl)-methanone] the “antiproliferative activity” value (cancer cell lines) was “hundreds of nanomolar range”.

In the case of `CNCc1ccc(-c2nc(C(=O)c3cc(OC)c(OC)c(OC)c3)cs2)cc1.Cl` [Compound 40, (2-(4-((Methylamino)methyl)phenyl)thiazol-4-yl)(3,4,5-trimeth-oxyphenyl)methanone Hydrochloride], the “antiproliferative activity” value (cancer cell lines) is reported as “abrogated activity”.

For `COc1cc(C(=O)c2csc(Nc3ccc(C)cc3)n2)cc(OC)c1OC.Cl` [Compound 46b, (2-(p-Tolylamino)thiazol-4-yl)(3,4,5-trimethoxyphenyl)methanone Hydrochloride Salt], the “activity relative to 47” value (cancer cell lines) was “over 20 fold” and the IC50 (cancer cell lines) was 0.035 to 0.065 µM.

In the case of `COc1cc(/C(=N\C#N)c2csc(-c3ccccc3)n2)cc(OC)c1OC` [Compound 16, N-((2-Phenylthiazol-4-yl)(3,4,5-trimethoxyphenyl)methylene)cyanamide], the IC50 (cancer cell lines) is reported as 0.02 to 0.06 µM.

— PMC4755333 (Journal of medicinal chemistry, 2011)
